Measured values published in ChEMBL document CHEMBL1148911, “Ardisinones A-E, novel diarylundecanones from Ardisia arborescens” (J Nat Prod, 2004).
Calls of active or inactive are those of the source.

Legend:
Assay type in all cases: functional, organism-based
Escherichia coli = test: Antibacterial activity against Escherichia coli after 24 hrs by disk diffusion assay
Summary of the method: (§1)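 Agar disk diffusion. Each organism was grown on agar medium, and plates were inoculated by spreading a spore or cell suspension evenly over the agar surface to give confluent growth. Compound-loaded disks were applied, and the zone of inhibition around each disk was measured at 24 and 48 h.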

Staphylococcus aureus = test: Antibacterial activity against Staphylococcus aureus after 24 hrs by disk diffusion assay; summary of the method: as §1
Bacillus subtilis = test: Antibacterial activity against Bacillus subtilis after 24 hrs by disk diffusion assay; summary of the method: as §1
[1] = test system: Mycolicibacterium smegmatis; test: Antibacterial activity against Mycobacterium smegmatis after 24 hrs by disk diffusion assay; summary of the method: as §1
Candida albicans = test: Antibacterial activity against Candida albicans after 48 hrs by disk diffusion assay; summary of the method: as §1
Aspergillus niger = test: Antibacterial activity against Aspergillus niger after 48 hrs by disk diffusion assay; summary of the method: as §1

Measured: Activity

COc1cc(O)c(C(=O)CCCCCCCCCCc2c(O)cccc2O)c(O)c1
inactive: all assays above

COc1cc(O)c(C(=O)CCCCCCCCCCc2c(O)cccc2OC(C)=O)c(O)c1
inactive: all assays above
